ChEMBL document CHEMBL3875209, “Synthesis and biological evaluation of cis-restricted triazole/tetrazole mimics of combretastatin-benzothiazole hybrids as tubulin polymerization inhibitors and apoptosis inducers” (Bioorg Med Chem, 2017)

What was measured:
[1] = Antiproliferative activity against human HepG2 cells after 48 hrs by MTT assay; assay type: functional, cell-based; conditions: HepG2, 48 h
Procedure, shortened: (§1)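 MTT assay. Cells seeded in DMEM with 10% FBS and left 24 h at 37 °C in CO2 before compound treatment for 48 h. MTT (5 mg/mL stock) added for 4 h, formazan dissolved in DMSO, absorbance read at 570 nm. IC50 taken as the mean of three independent experiments.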

[2] = Antiproliferative activity against human HeLa cells after 48 hrs by MTT assay; assay type: functional, cell-based; procedure, shortened: as §1
[3] = Antiproliferative activity against human A549 cells after 48 hrs by MTT assay; assay type: functional, cell-based; conditions: A549, 48 h; procedure, shortened: as §1
[4] = Antiproliferative activity against human DU145 cells after 48 hrs by MTT assay; assay type: functional, cell-based; conditions: DU-145, 48 h; procedure, shortened: as §1
[5] = Antiproliferative activity against human MCF7 cells after 48 hrs by MTT assay; assay type: functional, cell-based; conditions: MCF7, 48 h; procedure, shortened: as §1
A549 [6] = test: Induction of ROS generation in human A549 cells at 100 nM after 48 hrs by DCFDA staining based flow cytometry (reference value: 4.4%); assay type: functional
A549 [7] = test: Induction of mitochondrial membrane potential loss in human A549 cells at 100 nM after 48 hrs by JC-1 staining based flow cytometry (reference value: 3.8%); assay type: functional
A549 [8] = test: Induction of mitochondrial membrane potential loss in human A549 cells assessed as intact mitochondrial membrane at 100 nM after 48 hrs by JC-1 staining based flow cytometry (reference value: 95.9%); assay type: functional

COc1cc(-c2cn(-c3ccc(-c4nc5ccc(F)cc5s4)cc3C)nn2)cc(OC)c1OC
IC50 [1]: 8.05 µM
IC50 [2]: 6.76 µM
IC50 [3]: 3.38 µM
IC50 [4]: 7.33 µM
IC50 [5]: 10.8 µM

COc1ccc2nc(-c3ccc(-n4nnnc4-c4cc(OC)c(OC)c(OC)c4)c(OC)c3)sc2c1
IC50 [1]: 1.67 µM
IC50 [2]: 4.56 µM
IC50 [3]: 2.25 µM
IC50 [4]: 5.67 µM
IC50 [5]: 3.45 µM

COc1cc(OC)c2sc(-c3ccc(-n4nnnc4-c4cc(OC)c(OC)c(OC)c4)c(C)c3)nc2c1
IC50 [1]: 9.74 µM
IC50 [2]: 8.7 µM
IC50 [3]: 5.38 µM
IC50 [4]: 11.7 µM
IC50 [5]: 17.2 µM

COc1cc(-c2nc3cc(OC)c(OC)c(OC)c3s2)ccc1-n1nnnc1-c1cc(OC)c(OC)c(OC)c1
IC50 [1]: 16 µM
IC50 [2]: 5.79 µM
IC50 [3]: 3.8 µM
IC50 [4]: 10.8 µM
IC50 [5]: 16.6 µM

COc1cc(-c2nnnn2-c2ccc(-c3nc4ccc(F)cc4s3)cc2)cc(OC)c1OC
IC50 [1]: 7.95 µM
IC50 [2]: 2.23 µM
IC50 [3]: 2.07 µM
IC50 [4]: 4.57 µM
IC50 [5]: 8.57 µM

COc1cc(-c2nc3cc(OC)c(OC)c(OC)c3s2)ccc1-n1cnnc1-c1cc(OC)c(OC)c(OC)c1
IC50 [1]: 7.41 µM
IC50 [2]: 5.51 µM
IC50 [3]: 3.46 µM
IC50 [4]: 11.5 µM
IC50 [5]: 10.5 µM

COc1cc(-c2nc3ccc(F)cc3s2)ccc1-n1nnnc1-c1cc(OC)c(OC)c(OC)c1
IC50 [1]: 1.24 µM
IC50 [2]: 4.36 µM
IC50 [3]: 1.38 µM
IC50 [4]: 4.77 µM
IC50 [5]: 1.52 µM

COc1ccc2nc(-c3ccc(-n4nnnc4-c4cc(OC)c(OC)c(OC)c4)c(C)c3)sc2c1
IC50 [1]: 10.5 µM
IC50 [2]: 11 µM
IC50 [3]: 4.78 µM
IC50 [4]: 15.9 µM
IC50 [5]: 12.6 µM

COc1cc(OC)c2sc(-c3ccc(-n4nnnc4-c4cc(OC)c(OC)c(OC)c4)c(OC)c3)nc2c1
IC50 [1]: 17 µM
IC50 [2]: 11.7 µM
IC50 [3]: 9.24 µM
IC50 [4]: 13.5 µM
IC50 [5]: 24.7 µM

COc1cc(OC)c2sc(-c3ccc(-n4cc(-c5cc(OC)c(OC)c(OC)c5)nn4)c(OC)c3)nc2c1
IC50 [1]: 1.47 µM
IC50 [2]: 0.37 µM
IC50 [3]: 0.24 µM
IC50 [4]: 0.41 µM
IC50 [5]: 4.36 µM

COc1ccc2nc(-c3ccc(-n4cc(-c5cc(OC)c(OC)c(OC)c5)nn4)cc3)sc2c1
IC50 [1]: 12.4 µM
IC50 [2]: 11.5 µM
IC50 [3]: 6.3 µM
IC50 [4]: 12.3 µM
IC50 [5]: 22.9 µM

COc1cc(-c2cn(-c3ccc(-c4nc5ccc(F)cc5s4)cc3)nn2)cc(OC)c1OC
IC50 [1]: 7.76 µM
IC50 [2]: 3.46 µM
IC50 [3]: 1.41 µM
IC50 [4]: 8.12 µM
IC50 [5]: 10.7 µM

COc1cc(OC)c2sc(-c3ccc(-n4cnnc4-c4cc(OC)c(OC)c(OC)c4)c(OC)c3)nc2c1
IC50 [1]: 9.2 µM
IC50 [2]: 6.45 µM
IC50 [3]: 7.24 µM
IC50 [4]: 10.2 µM
IC50 [5]: 8.57 µM

COc1cc(-c2nc3cc(OC)c(OC)c(OC)c3s2)ccc1-n1cc(-c2cc(OC)c(OC)c(OC)c2)nn1
IC50 [1]: 29.9 µM
IC50 [2]: 17.8 µM
IC50 [3]: 11 µM
IC50 [4]: 15.9 µM
IC50 [5]: 27.8 µM

COc1ccc2nc(-c3ccc(-n4cc(-c5cc(OC)c(OC)c(OC)c5)nn4)c(C)c3)sc2c1
IC50 [1]: 20.1 µM
IC50 [2]: 13.1 µM
IC50 [3]: 15.8 µM
IC50 [4]: 18.2 µM
IC50 [5]: 22 µM

COc1cc(OC)c2sc(-c3ccc(-n4nnnc4-c4cc(OC)c(OC)c(OC)c4)cc3)nc2c1
IC50 [1]: 22.4 µM
IC50 [2]: 10.2 µM
IC50 [3]: 7.24 µM
IC50 [4]: 19.9 µM
IC50 [5]: 31.6 µM

COc1ccc2nc(-c3ccc(-n4cnnc4-c4cc(OC)c(OC)c(OC)c4)cc3)sc2c1
IC50 [1]: 11.6 µM
IC50 [2]: 10 µM
IC50 [3]: 7.24 µM
IC50 [4]: 11.2 µM
IC50 [5]: 9.5 µM

COc1cc(OC)c2sc(-c3ccc(-n4cc(-c5cc(OC)c(OC)c(OC)c5)nn4)cc3)nc2c1
IC50 [1]: 17.4 µM
IC50 [2]: 9.05 µM
IC50 [3]: 7.61 µM
IC50 [4]: 9.33 µM
IC50 [5]: 19.9 µM

COc1cc(OC)c2sc(-c3ccc(-n4cc(-c5cc(OC)c(OC)c(OC)c5)nn4)c(C)c3)nc2c1
IC50 [1]: 15.5 µM
IC50 [2]: 8.12 µM
IC50 [3]: 7.76 µM
IC50 [4]: 10.2 µM
IC50 [5]: 18.8 µM

Cc1cc(-c2nc3cc(F)ccc3s2)ccc1N
Activity (A549 [6]): 10%
Activity (A549 [7]): 16%
Activity (A549 [8]): 81.8%

COc1ccc2nc(-c3ccc(-n4nnnc4-c4cc(OC)c(OC)c(OC)c4)cc3)sc2c1
IC50 [1]: 9.05 µM
IC50 [2]: 6.6 µM
IC50 [3]: 3.8 µM
IC50 [4]: 9.12 µM
IC50 [5]: 11.2 µM

COc1cc(OC)c2sc(-c3ccc(-n4cnnc4-c4cc(OC)c(OC)c(OC)c4)c(C)c3)nc2c1
IC50 [1]: 2.54 µM
IC50 [2]: 0.93 µM
IC50 [3]: 0.26 µM
IC50 [4]: 1.04 µM
IC50 [5]: 5.35 µM

COc1cc(-c2cn(-c3ccc(-c4nc5cc(OC)c(OC)c(OC)c5s4)cc3)nn2)cc(OC)c1OC
IC50 [1]: 15.5 µM
IC50 [2]: 11.5 µM
IC50 [3]: 8.54 µM
IC50 [4]: 14.8 µM
IC50 [5]: 9.12 µM

COc1cc(-c2nnnn2-c2ccc(-c3nc4cc(OC)c(OC)c(OC)c4s3)cc2)cc(OC)c1OC
IC50 [1]: 8.51 µM
IC50 [2]: 6.16 µM
IC50 [3]: 3.54 µM
IC50 [4]: 7.24 µM
IC50 [5]: 8.68 µM

COc1cc(-c2nncn2-c2ccc(-c3nc4cc(OC)c(OC)c(OC)c4s3)cc2C)cc(OC)c1OC
IC50 [1]: 1.25 µM
IC50 [2]: 0.21 µM
IC50 [3]: 0.23 µM
IC50 [4]: 0.7 µM
IC50 [5]: 2.99 µM

COc1cc(-c2nncn2-c2ccc(-c3nc4cc(OC)c(OC)c(OC)c4s3)cc2)cc(OC)c1OC
IC50 [1]: 1.27 µM
IC50 [2]: 0.21 µM
IC50 [3]: 0.091 µM
IC50 [4]: 0.46 µM
IC50 [5]: 3.15 µM

COc1ccc2nc(-c3ccc(-n4cc(-c5cc(OC)c(OC)c(OC)c5)nn4)c(OC)c3)sc2c1
IC50 [1]: 16.4 µM
IC50 [2]: 11.1 µM
IC50 [3]: 10.7 µM
IC50 [4]: 18.6 µM
IC50 [5]: 15.5 µM

COc1cc(-c2nc3ccc(F)cc3s2)ccc1-n1cc(-c2cc(OC)c(OC)c(OC)c2)nn1
IC50 [1]: 13.9 µM
IC50 [2]: 10.1 µM
IC50 [3]: 6.02 µM
IC50 [4]: 14.2 µM
IC50 [5]: 16.1 µM

COc1cc(-c2nc3ccc(F)cc3s2)ccc1-n1cnnc1-c1cc(OC)c(OC)c(OC)c1
IC50 [1]: 2.75 µM
IC50 [2]: 2.81 µM
IC50 [3]: 1.22 µM
IC50 [4]: 7.58 µM
IC50 [5]: 2.49 µM

COc1cc(-c2nnnn2-c2ccc(-c3nc4ccc(F)cc4s3)cc2C)cc(OC)c1OC
IC50 [1]: 1.69 µM
IC50 [2]: 0.97 µM
IC50 [3]: 0.24 µM
IC50 [4]: 1.14 µM
IC50 [5]: 3.23 µM

COc1cc(-c2nnnn2-c2ccc(-c3nc4cc(OC)c(OC)c(OC)c4s3)cc2C)cc(OC)c1OC
IC50 [1]: 23.4 µM
IC50 [2]: 9.81 µM
IC50 [3]: 7.41 µM
IC50 [4]: 14.8 µM
IC50 [5]: 17.5 µM

COc1cc(OC)c2sc(-c3ccc(-n4cnnc4-c4cc(OC)c(OC)c(OC)c4)cc3)nc2c1
IC50 [1]: 9.65 µM
IC50 [2]: 4.13 µM
IC50 [3]: 5.04 µM
IC50 [4]: 11.8 µM
IC50 [5]: 8.21 µM

COc1ccc2nc(-c3ccc(-n4cnnc4-c4cc(OC)c(OC)c(OC)c4)c(OC)c3)sc2c1
IC50 [1]: 9.05 µM
IC50 [2]: 8.76 µM
IC50 [3]: 9.06 µM
IC50 [4]: 11.6 µM
IC50 [5]: 14.7 µM

COc1cc(-c2nncn2-c2ccc(-c3nc4ccc(F)cc4s3)cc2)cc(OC)c1OC
IC50 [1]: 10.4 µM
IC50 [2]: 7 µM
IC50 [3]: 6.58 µM
IC50 [4]: 8.21 µM
IC50 [5]: 12.5 µM

COc1cc(-c2cn(-c3ccc(-c4nc5cc(OC)c(OC)c(OC)c5s4)cc3C)nn2)cc(OC)c1OC
IC50 [1]: 18.6 µM
IC50 [2]: 11.3 µM
IC50 [3]: 9.77 µM
IC50 [4]: 15.8 µM
IC50 [5]: 20.8 µM
